From ChEMBL document CHEMBL5230166, “Novel quinoline-piperazine hybrids: the design, synthesis and evaluation of antibacterial and antituberculosis properties” (RSC Med Chem, 2023)
In brackets after ≈: the same amount, converted by molar mass.

Key:
Type in all cases: functional
[1] = system: Mycobacterium tuberculosis; test: Antibacterial activity against Mycobacterium tuberculosis H37Rv ATCC 25618 assessed as inhibition of bacterial growth incubated for 2 days by CLSI protocol based broth microdilution method; settings: H37Rv ATCC 25618, 48 h, time 2 day
[2] = system: Staphylococcus epidermidis; test: Antibacterial activity against clinical isolate methicillin resistant Staphylococcus epidermidis AB 735 assessed as inhibition of bacterial growth incubated for 22 to 24 hrs; settings: time 22-24 hrs
[3] = system: Enterococcus faecalis; test: Antibacterial activity against vancomycin resistant Enterococcus faecalis ATCC 700802 assessed as inhibition of bacterial growth incubated for 22 to 24 hrs; settings: time 22-24 hrs
Outline: (§1)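 Broth microdilution MIC. Strains were subcultured on Soybean Casein Digest Agar, and inocula were taken from mid-log culture, adjusted to McFarland (~10⁸ CFU/mL), then diluted to ~10⁵ CFU/mL. Serial dilutions ran from 64 to 0.03 µg/mL. Plates were incubated 22–24 h at 37 °C, in triplicate. MIC was the lowest concentration with no visible growth.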

[4] = system: Staphylococcus aureus; test: Antibacterial activity against methicillin sensitive Staphylococcus aureus ATCC 29213 assessed as inhibition of bacterial growth incubated for 22 to 24 hrs; settings: time 22-24 hrs
Outline: (§2)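 Broth MIC referenced to an earlier protocol. Inocula come from mid-log cultures sub-cultured on soybean casein digest agar, adjusted to McFarland (~10⁸ CFU/mL), then diluted to ~10⁵ CFU/mL. Compounds and controls are serially diluted from 64 to 0.03 µg/mL. Tested in triplicate, read after 22–24 h at 37 °C. MIC is the lowest concentration with no visible growth.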

[5] = system: Acinetobacter baumannii; test: Antibacterial activity against clinical isolate Acinetobacter baumannii BAA 747 assessed as inhibition of bacterial growth incubated for 22 to 24 hrs; settings: time 22-24 hrs
[6] = system: Pseudomonas aeruginosa; test: Antibacterial activity against clinical isolate Pseudomonas aeruginosa AB 645 assessed as inhibition of bacterial growth incubated for 22 to 24 hrs; settings: time 22-24 hrs
[7] = system: Mycolicibacterium smegmatis; test: Antibacterial activity against Mycobacterium smegmatis ATCC 607 assessed as inhibition of bacterial growth incubated for 2 days by CLSI protocol based broth microdilution method; settings: ATCC 607, 48 h, time 2 day
Outline: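 CLSI broth microdilution in Middlebrook 7H9 with 10% ADC. Compounds are dissolved in DMSO at 4.0 mg/mL (stock) and serially diluted from 64 to 0.015 µg/mL. Inoculum is ~10⁵ CFU/mL, checked by plating on 7H11 agar. Rifampin and levofloxacin are positive controls; drug-free broth with DMSO is the negative control. Growth inhibition is read after 2 days at 37 °C as MIC.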

[8] = system: Escherichia coli; test: Antibacterial activity against clinical isolate Escherichia coli AB 117 assessed as inhibition of bacterial growth incubated for 22 to 24 hrs; settings: time 22-24 hrs
[9] = system: Klebsiella pneumoniae; test: Antibacterial activity against clinical isolate Klebsiella pneumoniae AB 356 assessed as inhibition of bacterial growth incubated for 22 to 24 hrs; settings: time 22-24 hrs
[10] = system: Enterococcus faecium; test: Antibacterial activity against Enterococcus faecium ATCC 49624 assessed as inhibition of bacterial growth incubated for 22 to 24 hrs; settings: time 22-24 hrs; outline: as §2
[11] = system: Staphylococcus aureus; test: Antibacterial activity against methicillin resistant Staphylococcus aureus ATCC 33591 assessed as inhibition of bacterial growth incubated for 22 to 24 hrs; settings: time 22-24 hrs; outline: as §1
[12] = system: Moraxella catarrhalis; test: Antibacterial activity against Moraxella catarrhalis ATCC 25238 assessed as inhibition of bacterial growth incubated for 22 to 24 hrs; settings: time 22-24 hrs; outline: as §2

Row | SMILES | MIC [1] | MIC [2] | MIC [3] | MIC [4] | MIC [5] | MIC [6] | MIC [7] | MIC [8] | MIC [9] | MIC [10] | MIC [11] | MIC [12]
1 | COc1ccc2nc(CN3CCN(S(=O)(=O)c4cccc5ccccc45)CC3)cc(OC)c2c1 | > 64 µg/mL | > 64 µg/mL | > 64 µg/mL | > 64 µg/mL | > 64 µg/mL | > 64 µg/mL | > 64 µg/mL | > 64 µg/mL | > 64 µg/mL | > 64 µg/mL | > 64 µg/mL | > 64 µg/mL
2 | COc1ccc2nc(CN3CCN(S(=O)(=O)c4cccs4)CC3)cc(OC)c2c1 | > 64 µg/mL | > 64 µg/mL | > 64 µg/mL | > 64 µg/mL | > 64 µg/mL | > 64 µg/mL | 32 µg/mL (≈ 73.8 µM) | > 64 µg/mL | > 64 µg/mL | > 64 µg/mL | > 64 µg/mL | > 64 µg/mL
3 | CNS(=O)(=O)N1CCN(Cc2cc(OC)c3cc(OC)ccc3n2)CC1 | > 64 µg/mL | > 64 µg/mL | > 64 µg/mL | > 64 µg/mL | > 64 µg/mL | > 64 µg/mL | > 64 µg/mL | > 64 µg/mL | > 64 µg/mL | > 64 µg/mL | > 64 µg/mL | > 64 µg/mL
4 | COc1ccc2nc(CN3CCN(C(=O)c4ccc(Cl)cc4Cl)CC3)cc(OC)c2c1 | > 64 µg/mL | > 64 µg/mL | > 64 µg/mL | > 64 µg/mL | > 64 µg/mL | > 64 µg/mL | > 64 µg/mL | > 64 µg/mL | > 64 µg/mL | > 64 µg/mL | > 64 µg/mL | > 64 µg/mL
5 | COc1cc(CN2CCN(S(=O)(=O)c3ccc(C)cc3)CC2)nc2ccc(F)cc12 | > 64 µg/mL | 32 µg/mL (≈ 74.5 µM) | > 64 µg/mL | 64 µg/mL (≈ 149 µM) | > 64 µg/mL | > 64 µg/mL | > 64 µg/mL | > 64 µg/mL | > 64 µg/mL | > 64 µg/mL | > 64 µg/mL | 16 µg/mL (≈ 37.3 µM)
6 | COc1ccc(S(=O)(=O)N2CCN(Cc3cc(OC)c4cc(F)ccc4n3)CC2)cc1 | > 64 µg/mL | > 64 µg/mL | > 64 µg/mL | > 64 µg/mL | > 64 µg/mL | > 64 µg/mL | > 64 µg/mL | > 64 µg/mL | > 64 µg/mL | > 64 µg/mL | > 64 µg/mL | > 64 µg/mL
7 | COc1cc(Cc2cnc(N)nc2N)cc(OC)c1OC [TRIMETHOPRIM] | – | > 8 µg/mL | 0.25 µg/mL (≈ 0.861 µM) | 4 µg/mL (≈ 13.8 µM) | > 8 µg/mL | > 8 µg/mL | – | 16 µg/mL (≈ 55.1 µM) | 2 µg/mL (≈ 6.89 µM) | 0.03 µg/mL (≈ 0.103 µM) | 8 µg/mL (≈ 27.6 µM) | 4 µg/mL (≈ 13.8 µM)
8 | CC(=O)NC[C@H]1CN(c2ccc(N3CCOCC3)c(F)c2)C(=O)O1 [LINEZOLID] | – | 8 µg/mL (≈ 23.7 µM) | – | – | > 64 µg/mL | > 64 µg/mL | – | 8 µg/mL (≈ 23.7 µM) | > 64 µg/mL | 4 µg/mL (≈ 11.9 µM) | – | 4 µg/mL (≈ 11.9 µM)
9 | O=C(O)c1cn(C2CC2)c2cc(N3CCNCC3)c(F)cc2c1=O [CIPROFLOXACIN] | – | – | 0.5 µg/mL (≈ 1.51 µM) | 0.5 µg/mL (≈ 1.51 µM) | – | – | – | – | – | 2 µg/mL (≈ 6.04 µM) | 1 µg/mL (≈ 3.02 µM) | 0.03 µg/mL (≈ 0.0905 µM)
10 | C[C@H]1COc2c(N3CCN(C)CC3)c(F)cc3c(=O)c(C(=O)O)cn1c23.C[C@H]1COc2c(N3CCN(C)CC3)c(F)cc3c(=O)c(C(=O)O)cn1c23.O [LEVOFLOXACIN] | 2 µg/mL | – | – | – | – | – | 0.125 µg/mL | – | – | – | – | –
11 | COc1cc(CN2CCN(C(=O)c3cccc(Cl)c3)CC2)nc2ccc(F)cc12 | > 64 µg/mL | > 64 µg/mL | > 64 µg/mL | > 64 µg/mL | > 64 µg/mL | > 64 µg/mL | > 64 µg/mL | > 64 µg/mL | > 64 µg/mL | > 64 µg/mL | > 64 µg/mL | 64 µg/mL (≈ 155 µM)
12 | CO[C@H]1/C=C/O[C@@]2(C)Oc3c(C)c(O)c4c(O)c(c(/C=N/N5CCN(C)CC5)c(O)c4c3C2=O)NC(=O)/C(C)=C\C=C\[C@H](C)[C@H](O)[C@@H](C)[C@@H](O)[C@@H](C)[C@H](OC(C)=O)[C@@H]1C [RIFAMPIN] | 4 µg/mL (≈ 4.86 µM) | – | – | – | – | – | 0.5 µg/mL (≈ 0.608 µM) | – | – | – | – | –
